Measured values taken from PMC5421360 (Peptides, 2017).
Converted amounts (≈) assume the structure as drawn. Marks after values point to notes of the source that are not given here. Non-standard residues stand in square brackets, D forms with d. Residues, ends and D or L forms follow the SMILES beside them.

Columns and labels:
EGFR [1] = assay: Western blot of EGFR tyrosine phosphorylation in NCI-H838 cells; type: cell-based, human; details: for effect on increase in EGFR phosphorylation caused by 100 nM ET-1: 10 μM inhibitor, 2 min ET-1; for effect on basal P-EGFR, EGFR: inhibitor alone; for effect on basal P-EGFR, EGFR / effect on EGFR transactivation caused by ET-1: data not shown; for effect on EGFR transactivation caused by ET-1: NSCLC cells, concentration not given
HER2 [2] = assay: Western blot of HER2 tyrosine phosphorylation in NCI-H838 cells; type: cell-based, human; details: for effect on increase in HER2 phosphorylation caused by 100 nM ET-1: 10 μM inhibitor, 2 min ET-1; for effect on basal P-HER2 or HER2: inhibitor alone; for effect on basal P-HER2 or HER2 / effect on HER2 transactivation caused by ET-1: data not shown; for effect on HER2 transactivation caused by ET-1: NSCLC cells, concentration not given
[3] = tested on: cytosolic Ca2+ in SC-A1 cells; details: cited from earlier work
NSCLC patients [4] = details: plus paclitaxel-carboplatin; cited from earlier work
ETAR [5] = target: T1, ETAR (Homo sapiens, UniProt P25101); assay: 125I-ET-1 radioreceptor binding to NCI-H838 cells
T1 sequence (P25101 21-427): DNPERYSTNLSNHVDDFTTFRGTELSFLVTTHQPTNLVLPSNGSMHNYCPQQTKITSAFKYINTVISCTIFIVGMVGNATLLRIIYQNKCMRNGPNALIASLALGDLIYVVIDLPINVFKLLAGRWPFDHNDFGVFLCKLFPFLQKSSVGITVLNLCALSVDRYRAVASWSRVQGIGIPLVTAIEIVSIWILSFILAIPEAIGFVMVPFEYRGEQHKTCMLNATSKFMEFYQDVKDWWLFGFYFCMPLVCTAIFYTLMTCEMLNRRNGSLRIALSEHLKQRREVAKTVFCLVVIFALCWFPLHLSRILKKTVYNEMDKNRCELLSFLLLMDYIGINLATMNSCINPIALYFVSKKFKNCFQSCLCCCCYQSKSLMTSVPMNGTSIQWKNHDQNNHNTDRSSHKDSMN

[6] = tested on: cytosolic Ca2+ in NCI-H1975 cells; assay: Cytosolic Ca2+ in Fura-2AM loaded NCI-H1975 cells; type: cell-based, human; details: for antagonism of the Ca2+ increase caused by 10 nM ET-1: 1000 nM antagonist; for effect on basal cytosolic Ca2+: 1000 nM antagonist alone
Method in brief: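 NCI-H1975 cells were detached with trypsin-EDTA and loaded with Fura-2AM in SIT medium (2.5 × 10^6 cells/ml) at 37°C for 30 min. Cells were spun at 1000 × g for 5 min, resuspended at 2.5 × 10^6/ml and placed in a stirred quartz cuvette at 37°C.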

NCI-H838 cells [7] = assay: Clonogenic assay, NCI-H838 cells; type: cell-based, human; details: gefitinib 1 ug/ml; for Colony number: in the presence of ET-1 10 nM, BQ123/BQ788 1000 nM, 2 weeks; for reduction of colony number: absence of exogenous ET-1, BQ123 1 μM
ETAR [8] = target: T1, ETAR; assay: 125I-ET-1 radioreceptor binding to NCI-H1975 cells
NCI-H838 cells [9] = assay: MTT proliferation assay, NCI-H838 cells; type: cell-based; details: Homo sapiens, NCI-H838, 48 h, read-out: IC50, proliferation
NCI-H727 cells = assay: MTT proliferation assay, NCI-H727 cells; type: cell-based; details: Homo sapiens, NCI-H727, 48 h, read-out: IC50, proliferation
A549 cells = assay: MTT proliferation assay, A549 cells; type: cell-based; details: Homo sapiens, A549, 48 h, read-out: IC50, proliferation
NSCLC patients [10] = details: zibotentan or zibotentan plus pemetrexed; cited from earlier work
[11] = tested on: reactive oxygen species in NCI-H838 cells; assay: Reactive oxygen species in H2DCF labeled NCI-H838 cells; type: cell-based, human
Method in brief: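 NCI-H838 cells were plated at 30,000/well and cultured overnight. They were loaded with 10 µM H2DCF for 1 h and washed 3 times in serum-free SIT medium. Test compound (5 mM or 10 µM) was added 30 min before 10 µM H2O2. Fluorescence (ex 485, […]) was read 0.5 h after stimulus and expressed as relative fluorescence, mean ± S.D. of 8 determinations.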

EGFR [12] = assay: Western blot of EGFR tyrosine phosphorylation in NCI-H1975 cells; type: cell-based, human; details: 5 mM
Method in brief: (§1)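 Lysates (Tris pH 7.5, vanadate) were either immunoprecipitated with anti-phosphotyrosine antibody (400 µg protein) or loaded directly (20 µg) and probed with anti-PY1068-EGFR or anti-[…]-HER2. ECL bands were quantified by densitometry as mean % tyrosine phosphorylation.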

HER2 [13] = assay: Western blot of HER2 tyrosine phosphorylation in NCI-H1975 cells; type: cell-based, human; details: 5 mM
Method in brief: as §1

[14] = addition alone (ET-1 100 nM, H2O2 10 μM, Tiron 5 mM, ZD4054 10 μM), 0.5 hr, None = 100
[15] = with H2O2 10 μM, Tiron or ZD4054 added 0.5 h before, read 0.5 hr after H2O2

With `CNC(=O)[C@H](Cc1c[nH]c2ccccc12)NC(=O)[C@@H](CC(=O)NO)CC(C)C` [GM6001] as the compound, how does the “effect on increase in EGFR phosphorylation caused by 100 nM ET-1” value (EGFR [1]) read?
Its value is “inhibited significantly”.

And the “effect on basal P-EGFR, EGFR” value (EGFR [1])?
Its value is “no effect”.

And the “effect on increase in HER2 phosphorylation caused by 100 nM ET-1” value (HER2 [2])?
Its value is “inhibited significantly”.

What about the “effect on basal P-HER2 or HER2” value (HER2 [2]) of the same compound?
Its value is “no effect”.

For `COC(=O)C1=C(C)NC(C)=C(C(=O)OC)C1c1ccccc1[N+](=O)[O-]` [nifedipine], which “effect on the Ca2+ increase caused by ET-1” value [3] is on record?
The value was “reversed”.

With `CCCCN(CCCC)C(=O)CN1C[C@H](c2ccc3c(c2)OCO3)[C@@H](C(=O)O)[C@@H]1c1ccc(OC)cc1` [atrasentan] as the compound, how does the tolerability (NSCLC patients [4]) read?
Its tolerability is “well tolerated”.

For `CCCC[C@@H](NC(=O)[C@@H](Cc1cn(C(=O)OC)c2ccccc12)NC(=O)[C@H](CC(C)(C)C)NC(=O)N1[C@H](C)CCC[C@@H]1C)C(=O)O` [BQ788], which IC50 (ETAR [5]) is on record?
Its IC50 is 20 ± 2 nM.

And the “antagonism of the Ca2+ increase caused by 10 nM ET-1” value [6]?
Its value is “did not antagonize”.

And the “effect on basal cytosolic Ca2+” value [6]?
Its value is “had no effect”.

What about the “effect on EGFR transactivation caused by ET-1” value (EGFR [1]) of the same compound?
Its value is “little effect”.

And the Colony number (NCI-H838 cells [7])?
The Colony number was 46 ± 4.

And the “effect on HER2 transactivation caused by ET-1” value (HER2 [2])?
The value was “little effect”.

And the IC50 (ETAR [8])?
Its IC50 is 25 ± 3 nM.

Which “reduction of colony number” value (NCI-H838 cells [7]) does the source give for `COc1cc2ncnc(Nc3ccc(F)c(Cl)c3)c2cc1OCCCN1CCOCC1` [Gefitinib, gefitinib] here?
The value was 50%.

And the Colony number (NCI-H838 cells [7])?
Its Colony number is 32 ± 3 ^aa.

And the “effect on HER2 transactivation caused by 100 nM ET-1” value (HER2 [2]; 10 μg/ml)?
Its value is “significantly reduced”.

Which “effect on the Ca2+ increase caused by ET-1” value [3] does the source give for `COc1ccc2c(c1)CC[C@@H]1[C@@H]2CC[C@]2(C)[C@@H](NCCCCCCN3C(=O)C=CC3=O)CC[C@@H]12` [U73122] here?
The value was “reversed”.

Which IC50 (NCI-H838 cells [9]) does the source give for `CS(=O)(=O)CCNCc1ccc(-c2ccc3ncnc(Nc4ccc(OCc5cccc(F)c5)c(Cl)c4)c3c2)o1` [Lapatinib, lapatinib] here?
Its IC50 is 1 µg/mL (≈ 1.72 µM).

And the IC50 (NCI-H727 cells)?
The IC50 was 0.5 µg/mL (≈ 0.86 µM).

And the IC50 (ETAR [5])?
The IC50 was over 10000 nM.

And the IC50 (A549 cells)?
Its IC50 is 2 µg/mL (≈ 3.44 µM).

What about the “effect on EGFR transactivation caused by ET-1” value (EGFR [1]) of the same compound?
The value was “inhibited”.

What about the “effect on HER2 transactivation caused by ET-1” value (HER2 [2]) of the same compound?
Its value is “inhibited”.

What about the IC50 (ETAR [8]) of the same compound?
The IC50 was over 10000 nM.

With `CC(C)(C)n1nc(-c2ccc(Cl)cc2)c2c(N)ncnc21` [PP2] as the compound, how does the “effect on increase in EGFR phosphorylation caused by 100 nM ET-1” value (EGFR [1]) read?
Its value is “inhibited significantly”.

And the “effect on basal P-EGFR, EGFR” value (EGFR [1])?
Its value is “no effect”.

And the “effect on increase in HER2 phosphorylation caused by 100 nM ET-1” value (HER2 [2])?
Its value is “inhibited significantly”.

And the “effect on basal P-HER2 or HER2” value (HER2 [2])?
Its value is “no effect”.

Which results are given for `COc1nc(C)cnc1NS(=O)(=O)c1cccnc1-c1ccc(-c2nnco2)cc1` [ZD4054, zibotentan]?
IC50 (NCI-H838 cells [9]): 50 µg/mL (≈ 118 µM); IC50 (A549 cells): 45 µg/mL (≈ 106 µM); effect on EGFR transactivation caused by ET-1 (EGFR [1]): inhibited; overall survival (NSCLC patients [10]): no differences; % Fluorescence intensity [11, 14]: 105 ± 6 ^aa^, ^bb %; % Fluorescence intensity [11, 15]: 351 ± 22 ^aa %; effect on HER2 transactivation caused by ET-1 (HER2 [2]): inhibited

With `CC(=O)N[C@@H](CS)C(=O)O` [Nacetylcysteine] as the compound, how does the “effect on EGFR transactivation caused by ET-1” value (EGFR [1]) read?
The value was “inhibited”.

What about the “effect on HER2 transactivation caused by ET-1” value (HER2 [2]) of the same compound?
The value was “inhibited”.

For `OO` [H2O2], which “% Fluorescence intensity” value [11, 14] is on record?
The value was 401 ± 37 ^aa %.

For `O=S(=O)(O)c1cc(O)c(O)c(S(=O)(=O)O)c1` [Tiron], which “effect on increase in EGFR tyrosine phosphorylation caused by ET-1” value (EGFR [12]) is on record?
Its value is “inhibited significantly”.

What about the “effect on basal P-EGFR, EGFR” value (EGFR [1]) of the same compound?
Its value is “no effect”.

And the “% Fluorescence intensity” value [11, 14]?
The value was 99 ± 7 ^aa^, ^bb %.

And the “% Fluorescence intensity” value [11, 15]?
Its value is 171 ± 12 ^bb %.

What about the “effect on increase in HER2 tyrosine phosphorylation caused by ET-1” value (HER2 [13]) of the same compound?
The value was “inhibited significantly”.

And the “effect on basal P-HER2 or HER2” value (HER2 [2])?
Its value is “no effect”.

What does the source list for `CC(C)C[C@@H]1NC(=O)[C@@H](C(C)C)NC(=O)[C@@H]2CCCN2C(=O)[C@@H](CC(=O)O)NC(=O)[C@@H](Cc2c[nH]c3ccccc23)NC1=O` [BQ123] (cyclo(L[dW][dD]P[dV]); ring closure inferred)?
effect on the Ca2+ increase caused by ET-1 [3]: reversed; IC50 (ETAR [5]): 1 ± 0.2 nM; antagonism of the Ca2+ increase caused by 10 nM ET-1 [6]: blocked; effect on basal cytosolic Ca2+ [6]: did not alter; effect on EGFR tyrosine phosphorylation caused by 100 nM ET-1 (EGFR [1]; 0.1 μM antagonist): little effect; effect on EGFR tyrosine phosphorylation caused by 100 nM ET-1 (EGFR [1]; 1 μM or 10 μM antagonist): significantly reduced; reduction of colony number (NCI-H838 cells [7]): 22%; Colony number (NCI-H838 cells [7]): 37 ± 2 ^a; effect on HER2 tyrosine phosphorylation caused by 100 nM ET-1 (HER2 [2]; 0.1 μM antagonist): little effect; effect on HER2 tyrosine phosphorylation caused by 100 nM ET-1 (HER2 [2]; 1 μM or 10 μM antagonist): significantly reduced; IC50 (ETAR [8]): 1.5 ± 0.03 nM
